Source: PubChem
An excerpt weighted towards active compounds, which were near 2.9% of everything screened.
SUMO Mot1 rescue = yeast Mot1-301 growth rescue at high temperature, primary screen, SUMOylation pathway inhibitor project, S. cerevisiae, ATP luminescence, 38.5C | S. cerevisiae Mot1-301 growth rescue; percent above DMSO median, 100 means doubled | growth rescue, % at 18.8 µM | 320,000 compounds, 1% hits;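 active means every valid replicate shows activation above 250% relative to neutral control wells; inactive means the rest, any valid replicate at or below 250%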;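 further: OY570 slx delta 5 strain wells were the positive control but not used for scaling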
PolyA inhibitor = polyadenylation inhibitors in yeast reporter cells, primary screen, luminescence, S. cerevisiae. 300,000 compounds, 0.02% hits. activity score, % at 12 µM. AID 1875, 2009. S. cerevisiae SKY197-pL101 polyadenylation reporter, beta-gal luminescence; efflux-impaired pdr1/pdr3 knockout yeast; score 100 = 6 SD above DMSO;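 active means lowest replicate activity score at least 50, where 100 means six control SD above control mean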;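 further: yeast exposed to compound for 9 h at 30 °C; higher score means more reporter readthrough which indicates perturbed polyadenylation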
NALP3 yeast inh = NALP3 inflammasome inhibitors in reconstituted yeast, primary screen, luminescence, uHTS; Yeast reconstituted NLRP3/ASC/caspase-1, beta-gal luminescence, 24 h; inhibition, % at 10 µM; 330,000 compounds, 0.39% hits; AID 2825, 2010;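 active means inhibition of 50% or more; inactive means inhibition below 50%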;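 further: plate controls were induced DMSO wells for no effect and uninduced yeast grown without galactose for full effect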
NALP1 yeast inh = NALP1 inflammasome inhibitors in reconstituted yeast, colorimetric, S. cerevisiae, triplicate retest; inhibition, % at 10 µM; S. cerevisiae NALP1/ASC/caspase-1 growth, X-gal OD620, 72 h; 280,000 compounds, 0.61% hits; in the data active means inhibition mostly above about 24%, no sharp cut-off; inactive means mostly below about 32%
VIM-2 inh = VIM-2 metallo-beta-lactamase inhibitors, primary screen, biochemical, epi-absorbance readout, Pseudomonas aeruginosa enzyme; 290,000 compounds, 0.89% hits; purified VIM-2, nitrocefin hydrolysis, epi-absorbance fluorescence; AID 1527, 2009; inhibition, % at 5.6 µM;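 active means inhibition above the mean of all tested compounds plus 3 SD, cutoff set per screening run, cut at about 7.5% in these data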;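 further: red hydrolysis product quenches plate fluorescence so inhibitors raise well fluorescence; 0% = enzyme with DMSO and 100% = DMSO without enzyme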
IMP-1 inhibitor = IMP-1 metallo-beta-lactamase inhibitors, primary screen, biochemical, epi-absorbance readout, Pseudomonas aeruginosa enzyme | metallo-beta-lactamase IMP-1 (Pseudomonas aeruginosa) | purified IMP-1, nitrocefin hydrolysis, epi-absorbance fluorescence | inhibition, % at 5.6 µM | 290,000 compounds, 0.45% hits;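 active means inhibition above the mean plus 3 SD of all compounds in the same screening run, cut at about 4.5% in these data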;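 further: 0% = IMP-1 with DMSO and 100% = DMSO wells lacking enzyme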
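system = purified recombinant IMP-1 beta-lactamase | amount = 0.2 nM IMP-1, as dispensed | medium = HEPES buffer pH 7.1 with ZnSO4 and Brij 35 | times = 25 °C, 15 min preincubation, 25 min reaction | detection = plate fluorescence quenching by hydrolysis product, ex 480/em 530 nm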
* hit, by the source's call; / = no result given.

SMILES | SUMO Mot1 rescue | PolyA inhibitor | NALP3 yeast inh | NALP1 yeast inh | VIM-2 inh | IMP-1 inhibitor
CCN(C(=O)COC(=O)c1nc(Cl)ccc1Cl)C1CCS(=O)(=O)C1 (stereo not drawn) | 4 | -9 | 5 | / | / | /
CCc1nnc(NC(=O)CSc2nc3cccnc3n2Cc2ccccc2)s1 | 305* | -5 | 7 | -3 | -5 | -1
CCOC(=O)c1cc2c(=O)n3cccc(C)c3nc2n(Cc2ccccc2Cl)c1=N | / | / | / | 25 | / | /
CCCCn1c2ccc(F)cc2c2nnc(SCCN3CCOCC3)nc21 | 33 | -7 | -18 | 1 | 3 | 0
Cc1nc2ccc(NC(=O)Cc3c(F)cccc3Cl)cc2s1 | -10 | 1 | 20 | / | -2 | -3
O=C(N=C1SC2CS(=O)(=O)CC2N1c1ccc(F)cc1F)C1CC1 (stereo not drawn) | 9 | 3 | 18 | 10 | -6 | 1
CC(C)N1CCC2(CC1)N=C(c1ccc3c(c1)OCO3)CC(c1cc(Cl)ccc1O)N2 (stereo not drawn) | 791 | -45 | 40 | 68* | -3 | -5
O=C1CN(C(=O)COC(=O)CNS(=O)(=O)c2ccccc2)c2ccccc2N1 | 20 | 14 | -2 | 12 | 0 | -2
Cc1nc2ccccc2c2c1C(=O)N(Cc1cccnc1)C2=O | 30 | -40 | -15 | -14 | 11* | -3
CCCCN(CC)CCNC(=O)CCC(=O)Nc1ccc2nc(N3CCN(C)CC3)cc(C)c2c1 | 118 | -1 | 8 | 36* | 7.8* | -1
CCNC(=O)c1cc(S(=O)(=O)N2CCSCC2)ccc1OC | 38 | -5 | 11 | -35 | -1 | -1
CO/C([O-])=N/c1c[n+](-c2ccc(Cl)cc2)no1 | 290* | 15 | 11 | 7 | -1 | -2
O=C(CCN1CCC(c2ccccc2)C1)c1ccccc1 (stereo not drawn) | -5 | -14 | 36 | 23* | -2 | -2
CCCN(CC1CC1)C(=O)COC(=O)c1oc2c(F)cccc2c1C | -24 | / | 18 | / | / | /
CCOc1ccc(N2C(=O)c3cccnc3C2=O)cc1 | 2 | 8 | 11 | 14 | -1 | -3
O=C(Nc1c(F)c(F)c(F)c(F)c1F)NC1CCCCC1 | 699* | 3 | 8 | 10 | 1 | 1
Cc1ccc(N2CSC3=C(C#N)C(c4cccs4)CC(=O)N3C2)cc1 (stereo not drawn) | 12 | 1 | 18 | 4 | 0 | 5.6*
CCCCC(=O)N(Cc1ccc(-c2ccccc2-c2nn[nH]n2)cc1)[C@H](C(=O)O)C(C)C | -2 | -7 | 0 | -1 | -3 | 11*
O=C(CCNC(=O)c1ccc(Cl)cc1)Nc1ccccc1N1CCCC1 | -2 | -3 | 22 | / | / | /
O=C1C2CCCN2C(c2ccc(F)c(F)c2)N1c1cccc(Cl)c1 (stereo not drawn) | 5 | 3 | -3 | 44* | 0 | -1
CC(C)N(C)S(=O)(=O)c1ccc(Cl)c(C(=O)O)c1 | -4 | -27 | 4 | -12 | -3 | -3
CCC(C)c1ccc(OCCn2ccnc2)cc1 (stereo not drawn) | 19 | -10 | 1 | 53* | -5 | -1
CC(=O)C1=C(C)Nc2ncnn2C1c1ccccc1F (stereo not drawn) | -3 | 1 | -1 | 0 | 0 | -1
O=C(CSc1nnc(CNC(=O)c2ccccc2F)o1)NC1CCCCC1 | -12 | -11 | 6 | 3 | -1 | 0
O=c1[nH][nH]c(-c2ccccc2O)c1C(C[N+](=O)[O-])c1ccc(Br)cc1 (stereo not drawn) | 210 | -17 | 33 | 102* | 0 | -2
OC(COc1cccc2ccccc12)CN1CCN(c2cccc(Cl)c2)CC1 (stereo not drawn) | 96 | -21 | 25 | 18 | 0 | -1
